Compounds with a hit are over-represented: about 2.5% of the library has one in this group of screens.
TRPC6 inh: mouse TRPC6 channel inhibition; Q61143; HEK293-TRPC6, membrane potential dye, ACh-evoked depolarization; active compounds read low; B-score at 10 µM; actives 1.1% (n = 310,000);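 active = B-score under library mean minus 3 SD, initial fluorescence not abnormally high, positive integrated signal ratio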;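 note: B-score derived from integrated fluorescence ratio over the kinetic read; more negative B-score means stronger inhibition of depolarization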
TRPC6 act: mouse TRPC6 channel activation | HEK293-TRPC6 membrane potential dye fluorescence; active compounds read high | B-score at 10 µM | actives 0.13% (n = 310,000) | AID 2550;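 active = B-score of the integrated fluorescence ratio above library mean plus 3 SD, and starting fluorescence ratio within library mean plus 5 SD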;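 note: higher score means more depolarization so channel activation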
TRPC4 potent: TRPC4 (mouse) allosteric potentiation; B-score at 10 µM; actives 0.42% (n = 310,000); HEK293 TRPC4beta/mu-opioid, DAMGO EC20, Fluo-4 Ca2+ flux; active compounds read high;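 active = B-score of calcium response area above 5 SD of library B-scores, with initial fluorescence ratio within 5 SD of library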;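 note: B-score of integrated fluorescence ratio over time as area under calcium response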
DSG3 Ab inh: inhibitors of pemphigus antibody binding to human desmoglein-3; P32926; DSG3-coupled beads, scFv-anti-DSG3-GFP binding, flow cytometry; active compounds read low; binding (percent of control), % at 10 µM; actives 0.48% (n = 310,000);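 active = binding more than 3 SD below its plate's average and above zero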;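 note: hits lower antibody fragment binding to DSG3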
Target sequence (P32926 whole entry, looked up, the tested form may be a part): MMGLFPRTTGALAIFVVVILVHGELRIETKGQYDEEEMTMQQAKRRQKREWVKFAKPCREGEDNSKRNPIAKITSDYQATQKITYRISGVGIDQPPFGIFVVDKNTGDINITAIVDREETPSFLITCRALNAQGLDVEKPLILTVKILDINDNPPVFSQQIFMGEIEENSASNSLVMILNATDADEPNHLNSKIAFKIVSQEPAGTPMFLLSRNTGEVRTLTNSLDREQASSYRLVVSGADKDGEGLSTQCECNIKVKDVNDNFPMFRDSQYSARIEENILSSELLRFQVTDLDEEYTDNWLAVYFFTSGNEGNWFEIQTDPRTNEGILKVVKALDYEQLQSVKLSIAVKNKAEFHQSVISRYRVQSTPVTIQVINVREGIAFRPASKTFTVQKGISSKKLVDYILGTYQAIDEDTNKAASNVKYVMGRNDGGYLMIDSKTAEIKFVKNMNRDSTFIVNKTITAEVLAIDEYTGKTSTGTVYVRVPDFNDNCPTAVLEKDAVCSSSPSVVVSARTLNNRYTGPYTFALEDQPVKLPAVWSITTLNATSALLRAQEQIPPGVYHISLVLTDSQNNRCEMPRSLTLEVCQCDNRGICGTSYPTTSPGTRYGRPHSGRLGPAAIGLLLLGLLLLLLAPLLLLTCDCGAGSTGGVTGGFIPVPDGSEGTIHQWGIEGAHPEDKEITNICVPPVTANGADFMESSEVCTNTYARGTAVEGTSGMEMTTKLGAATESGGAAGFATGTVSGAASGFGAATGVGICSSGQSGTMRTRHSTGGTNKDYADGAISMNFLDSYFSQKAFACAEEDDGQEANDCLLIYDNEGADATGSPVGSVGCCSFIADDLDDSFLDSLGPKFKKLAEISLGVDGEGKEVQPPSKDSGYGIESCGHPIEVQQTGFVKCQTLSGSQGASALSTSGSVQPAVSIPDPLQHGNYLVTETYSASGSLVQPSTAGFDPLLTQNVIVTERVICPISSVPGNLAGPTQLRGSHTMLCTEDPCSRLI
TRPC4 act: TRPC4 (mouse) channel activation; B-score at 10 µM; HEK293 TRPC4beta/mu-opioid, Fluo4 calcium fluorescence; active compounds read high; Q9QUQ5; actives 0.49% (n = 310,000);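 active = B-score above 5 SD of library B-scores, and initial fluorescence ratio not above library mean plus 5 SD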;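 note: positive B-score marks a calcium rise read as TRPC4 activation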
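System – HEK293 cells stably co-expressing mouse TRPC4beta and mu-opioid receptor · Signal – Fluo4 calcium-sensitive dye fluorescence, kinetic, 1 Hz baseline · Benchmarks – buffer (low) and maximal DAMGO (high) · Read-out – B score of integrated fluorescence ratio per well · Incubation – dye loading 45 min room temperature, 110 s kinetic read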
TRPC4 inh: inhibitors of mouse TRPC4 channel. Q9QUQ5. HEK293 TRPC4beta/mu-opioid, DAMGO-evoked Fluo4 calcium flux; active compounds read low. B-score at 10 µM. actives 0.39% (n = 300,000). AID 2247;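 active = B-score over 3 SD under the library average, no early fluorescence shift, positive overall ratio signal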
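Signal: kinetic Fluo4 fluorescence imaging of calcium influx. Material: stable TRPC4beta/mu-opioid receptor HEK293 cells. Probe or stimulus: DAMGO in two steps, submaximal then maximal.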
TRPC4 sel inh 2: second check of whether TRPC6 inhibitors also affect mouse TRPC4. shares compounds with TRPC6 inh. HEK293 TRPC4/MOR, membrane potential dye fluorescence; channel activated by saturating DAMGO dose. inhibition, % at 10 µM. actives 42% (n = 920);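 active = compounds whose fluorescence signal differed from control wells by over 3 SD, either direction, in both duplicate plates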
TRPC4 spec: mouse TRPC4 off-target activity of TRPC6 inhibitors | activity change, negative = inhibition, % at 10 µM | HEK293 TRPC4/mu-opioid, membrane potential fluorescence | actives 61% (n = 920) | shares compounds with TRPC6 inh;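 active = rise or fall in signal beyond 3 SD of buffer-only wells in both replicate plates, either sign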;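 note: integrated kinetic ratio of fluorescence range over baseline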
HEK293 MPD ctr 2-1: second check of TRPC6 inhibitor effects in parental HEK293 cells | actives 31% (n = 920) | AID 2779 | shares compounds with TRPC6 inh | signal change vs control, % at 10 µM | parental HEK293 membrane potential dye fluorescence; maximal acetylcholine challenge after compound addition;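 active = membrane potential signal moving either way by over 3 SD of the maximum-effect control, in both duplicate plates, meaning non-specific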
HEK293 MPD ctr-1: parental HEK293 nonspecific activity of TRPC6 inhibitors | shares compounds with TRPC6 inh | membrane potential signal change, % at 10 µM | AID 2780 | parental HEK293 membrane potential dye fluorescence | actives 60% (n = 920);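 active = membrane potential signal shifting up or down by more than 3 SD of buffer-only wells, on both duplicate plates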
HEK293 MPD ctr-2: counter-screen for TRPC6 modulators: effect in parental HEK293 cells | shares compounds with TRPC6 inh | membrane potential dye fluorescence | membrane potential signal change, % at 10 µM | actives 51% (n = 2,400);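 active = membrane potential signal moves up or down beyond 5 SD from buffer-only wells, on both duplicate plates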
HEK293 MPD ctr 2-2: second counter-screen for TRPC6 modulators: effect in parental HEK293 cells. membrane potential dye fluorescence; after compound, maximal acetylcholine stimulation. shares compounds with TRPC6 inh. inhibition, % at 10 µM. AID 488926. actives 14% (n = 2,400);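 active = membrane potential signal drops by more than 5 SD from the mean control signal, in both duplicate plates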;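 note: plate controls were acetylcholine ECmax control wells for no effect and buffer only wells for full effect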
TRPC4 ctr mod: mouse TRPC4 off-target activity of TRPC6 modulators; shares compounds with TRPC6 inh; actives 69% (n = 2,400); percent change from control (negative = decrease, positive = increase), % at 10 µM; AID 488927; HEK293 TRPC4/mu-opioid, membrane potential fluorescence;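 active = membrane potential signal moved up or down beyond 5 SD of buffer control wells, in both duplicate plates, actives on both sides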;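 note: plate controls were assay buffer wells for no effect and DAMGO maximal-effect wells for full effect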
TRPC4 ctr inh 2: mouse TRPC4 off-target activity of TRPC6 modulators, second screen. shares compounds with TRPC6 inh. HEK293 TRPC4/mu-opioid, membrane potential dye fluorescence; stimulated with maximal-effect DAMGO. inhibition, % at 10 µM. actives 55% (n = 2,400). AID 488928;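 active = drop in membrane potential signal beyond 5 SD of the control wells in both duplicate plates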;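 note: TRPC4 counter screen for TRPC6 hits run under conditions tuned for TRPC6 not TRPC4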
TRPC6 inh conf: confirmation of mouse TRPC6 inhibitors | shares compounds with TRPC6 inh | HEK293-TRPC6, membrane potential dye, ACh-evoked depolarization | inhibition, % at 10 µM | actives 43% (n = 3,300) | AID 488960;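 active = fluorescence ratio falls more than 5 SD below the full-stimulation control mean, in both duplicate runs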;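 note: integrated fluorescence ratio of peak minus minimum over baseline after agonist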
TRPC6 act confirm: confirmation of mouse TRPC6 activators; actives 11% (n = 2,800); activation, % at 10 µM; HEK293-TRPC6 membrane potential dye fluorescence, FDSS; shares compounds with TRPC6 inh; AID 488961;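 active = ratio signal rise beyond 5 SD above unstimulated control wells' mean, seen in both duplicate runs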;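 note: plate controls were buffer EC0 wells for no effect and acetylcholine ECmax response for full effect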
The depositor's hits bear a star; i = inactive; . = no result given; + = active, no number.

SMILES	TRPC6 inh	TRPC6 act	TRPC4 potent	DSG3 Ab inh	TRPC4 act	TRPC4 inh	HEK293 MPD ctr-2	HEK293 MPD ctr 2-2	TRPC4 ctr mod	TRPC4 ctr inh 2	TRPC6 inh conf	TRPC6 act confirm	others
COC(=O)c1ccccc1OCC(=O)NC1CCCCC1	-5.3*	i	i	106	i	i	i	i	8.0%*	i	i	.
CCOc1ccc2c(c1)c(=O)c(S(=O)(=O)c1ccc(CC)cc1)cn2C	i	i	i	96	i	i	.	.	.	.	.	.
C[C@]12C=CC(=O)C=C1CC[C@@H]1C2=CC[C@]2(C)[C@@H](C(=O)CN3CCN(c4cc(N5CCCC5)nc(N5CCCC5)n4)CC3)CC[C@@H]12	-6.7*	i	i	.	i	i	-238%*	i	-54%*	64%*	69%*	i
O=C1CN(C(=O)CNCc2ccccc2)c2ccccc2N1	i	i	i	118	i	i	.	.	.	.	.	.
Cc1cccc(C)c1Nc1c(-c2ccc(N3CCOCC3)cc2)nc2ncccn12	-8*	i	i	116	i	i	-123%*	56%*	-28%*	97%*	76%*	i
CCCCOc1ccc(-c2nnc(-c3cc[n+](C)cc3)o2)cc1	-8.2*	i	i	81	i	i	.	.	.	.	i	i	TRPC4 sel inh 2=i;TRPC4 spec=-11%*;HEK293 MPD ctr 2-1=-69%*;HEK293 MPD ctr-1=-200%*
CCCCc1ccc(/C(C)=N/Nc2cc(N3CCOCC3)nc(C)n2)cc1	-5.2*	i	i	118	i	i	i	i	i	i	i	i
CCOC(=O)C1CCCN(C2=C(NS(=O)(=O)c3ccc(Br)cc3)C(=O)c3ccccc3C2=O)C1 (configuration not stated)	i	i	i	103	i	i	.	.	.	.	.	.
CC(C)(C)C(=O)Nc1cc(S(=O)(=O)N2CCCCC2)ccc1N1CCCCC1	-10*	16*	i	100	i	i	180%*	i	20%*	i	43%*	74%*
CCCCn1c(SCCN2CCCCC2)nc2c1c(=O)n(C)c(=O)n2C	.	.	.	100	.	.	.	.	.	.	.	.
CCOC(=O)c1cc(-c2ccccc2C)n(CC2CC(c3ccc(OC)cc3)=NO2)n1 (configuration not stated)	.	.	.	99	.	.	.	.	.	.	.	.
Cc1ccc(C)c(NC(=S)N(C)CCO)c1	i	i	i	96	i	i	.	.	.	.	.	.
CC(C)CCSc1nc2[nH]ncc2c(=O)[nH]1	i	i	i	102	i	i	.	.	.	.	.	.
Cc1nc2sc3c(c2c(=O)n1N)CCC3	i	i	i	104	i	i	.	.	.	.	.	.
COc1ccc(/C=C/C(=O)N(Cc2cccs2)C2CCS(=O)(=O)C2)cc1 (configuration not stated)	i	i	i	95	i	i	.	.	.	.	.	.
O=C(N/N=C/c1sc2ccccc2c1O)c1ccccc1	i	i	i	110	i	i	.	.	.	.	.	.
O=C(CSc1ncccn1)N1CCC(Cc2ccccc2)CC1	i	i	i	111	i	i	.	.	.	.	.	.
COc1ccc(C2Nc3ccc(Br)cc3C(c3ccccc3)N2CC(=O)O)cc1 (configuration not stated)	i	i	i	98	i	i	.	.	.	.	.	.
CCOC(=O)c1cc(C)[nH]c1C	i	i	i	120	i	i	.	.	.	.	.	.
CCN1CCc2c(C#N)c(NCc3ccccc3)nc(N(CC)CC)c2C1	-7.2*	i	i	.	i	i	.	.	.	.	i	i	TRPC4 sel inh 2=66%*;TRPC4 spec=-10%*;HEK293 MPD ctr 2-1=i;HEK293 MPD ctr-1=i
Cc1occc1C(=O)/C(C#N)=C/c1ccc(O)c(Br)c1	i	73*	i	111	46*	i	+	107%*	236%*	i	.	508%*
O=C(N/N=C/c1cc2c(cc1[N+](=O)[O-])OCO2)c1ccccn1	i	i	i	74	i	i	.	.	.	.	.	.
CCOC(=O)c1ccc(NC(=O)NCCc2cnc[nH]2)cc1	-6.8*	i	i	106	175*	i	.	.	.	.	i	i	TRPC4 sel inh 2=69%*;TRPC4 spec=64%*;HEK293 MPD ctr 2-1=i;HEK293 MPD ctr-1=i
C=CCSc1nc(N)c2c3c(sc2n1)CN(C)CC3	-6.5*	i	i	102	i	i	-76%*	i	-20%*	i	i	i
CNC(=O)c1cc2c(=O)n3cccc(C)c3nc2n(C(C)C)c1=N	-12*	i	i	101	i	i	-209%*	121%*	-40%*	66%*	82%*	i
COC(=O)c1cc(C)ccc1OCc1ccc([N+](=O)[O-])cc1	i	i	i	105	i	i	.	.	.	.	.	.
CCOC(=O)C1CCN(C(=O)c2sc3nc(C)nc(N4CCC(C)CC4)c3c2C)CC1	-9*	14*	i	95	i	i	198%*	i	30%*	i	78%*	127%*
CCCCN(CCCC)c1nc(OC)nc(-n2nnc(C(C)=O)c2C)n1	i	11*	i	100	i	i	240%*	i	57%*	i	i	96%*

Assay outcomes: PubChem BioAssay, several laboratories
